Molecules are shown by their SMILES. Calls of active or inactive are those of the source. No cut-off for these calls is given here.

For data set [1], the target named is Histone deacetylase. The experiment in a line: Inhibition of HDAC in human HeLa cell nuclear extract using Boc-Lys(acetyl)-AMC as substrate preincubated with enzyme for 5 mins prior to substrate addition measured after 30 mins by fluorescence assay. The class given is protein assay.
In data set [2] the test system is MDA-MB-231. The experiment in a line: cells. Type of data set: functional, cell-based. The following applies: Homo sapiens, MDA-MB-231, 48 h.
In data set [3] the test system is PC-3. The experiment in a line: Inhibition of human PC3 cell proliferation after 48 hrs by MTT assay. The class given is functional, cell-based. The following applies: PC-3, 48 h.
Data set [4] concerns A549. The experiment in a line: Inhibition of human A549 cell proliferation after 48 hrs by MTT assay. Type of data set: functional, cell-based. The following applies: A549, 48 h. A general note: Formazan colour is commonly taken as a measure of viable cells.
Data set [5] deals with HCT-116. The experiment in a line: Inhibition of human HCT116 cell proliferation after 48 hrs by MTT assay. The class given is functional, cell-based. The following applies: HCT-116, 48 h.
Data set [6] in a line: Inhibition of human ES2 cell proliferation after 48 hrs by MTT assay. Type of data set: functional, cell-based. The following applies: ES-2, 48 h.
The subject of data set [7] is U-937. As to the kind of experiment: Inhibition of human U937 cell proliferation after 48 hrs by MTT assay. The class given is functional, cell-based. The following applies: U-937, 48 h.
For data set [8], the system named is U-937. The experiment in a line: Antitumor activity against human U937 cells xenografted in athymic nude mouse assessed as tumor growth inhibition at 20 mg/kg/day, po administered 10 days after tumor inoculation for 3 weeks measured every three days by vernier caliper. The class given is functional. The following applies: read-out: TGI. A digest of the protocol: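 U937 xenografts in nude mice, seven mice per group. Tamibarotene served as the positive control. Growth curves of the implanted tumours were followed over the treatment period and reported as mean ± SD.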
A general note: In xenograft studies the graft and the host belong to different species.

Data set [9] deals with U-937. As to the kind of experiment: Antitumor activity against human U937 cells xenografted in athymic nude mouse assessed as T/C ratio at 20 mg/kg/day, po administered 10 days after tumor inoculation for 3 weeks. The class given is functional.
The subject of data set [10] is Mus musculus. As to the kind of experiment: Toxicity in athymic nude mouse xenografted with human U937 cells assessed as liver injury at 60 mg/kg/day, po administered 10 days after tumor inoculation for 3 weeks. The class given is organism-based, U-937. Further details: route oral. The following applies: in vivo.
Data set [11] concerns MDA-MB-231. As to the kind of experiment: Increase in histone H4 acetylation in human MDA-MB-231 cells at 1 uM after 3 to 24 hrs by Western blot analysis. The class given is functional, cell-based. A digest of the protocol: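 MDA-MB-231 cells were exposed at 1 μM for 3 h and 24 h. Lysates were immunoblotted for acetylated histone H4, with β-actin as the loading control.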
(Immunoblotting shows a protein as a band on a membrane.)

Data set [12] relates to Mus musculus. As to the kind of experiment: Toxicity in athymic nude mouse xenografted with human U937 cells assessed as body weight loss at 60 mg/kg/day, po administered 10 days after tumor inoculation for 3 weeks. More on the design: route oral. The following applies: in vivo. Type of data set: organism-based, U-937.
The test system of data set [13] is Mus musculus. As to the kind of experiment: Toxicity in athymic nude mouse xenografted with human U937 cells assessed as spleen injury at 60 mg/kg/day, po administered 10 days after tumor inoculation for 3 weeks. The class given is organism-based, U-937. Further details: route oral. The following applies: in vivo.
Data set [14] concerns U-937. As to the kind of experiment: Antitumor activity against human U937 cells xenografted in athymic nude mouse assessed as tumor growth inhibition at 60 mg/kg/day, po administered 10 days after tumor inoculation for 3 weeks measured every three days by vernier caliper. The following applies: read-out: TGI. Type of data set: functional. A digest of the protocol: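 U937 xenografts in nude mice, seven per group, with oral dosing and a reference agent as positive control. Tumour growth was followed as a growth curve, and the data are given as mean ± SD.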

For data set [15], the system named is U-937. The experiment in a line: Antitumor activity against human U937 cells xenografted in athymic nude mouse assessed as T/C ratio at 60 mg/kg/day, po administered 10 days after tumor inoculation for 3 weeks. The class given is functional. The essentials:
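U937 cells implanted in nude mice, seven per group; oral dosing with a positive-control group run alongside. Tumour growth was followed as a growth curve, data given as mean ± SD; efficacy was expressed as tumour growth inhibition and relative increment ratio.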

For orientation: IC50 means the concentration that gives 50% inhibition. Higher therefore signals weaker potency in that assay. In turn, `COc1cc(/C=C/C(=O)NO)ccc1OC[C@H](Cc1c[nH]c2ccccc12)NC(=O)[C@H](Cc1c[nH]c2ccccc12)NC(=O)OC(C)(C)C` came in with an IC50 in data set [1] of 0.49 µM.
Still for that read-out and setting: to `COc1cc(/C=C/C(=O)NO)ccc1OC[C@H](Cc1c[nH]c2ccccc12)NS(=O)(=O)c1ccc(Cl)cc1` belongs 1.47 µM.
For the molecule `COc1cc(/C=C/C(=O)NO)ccc1OC[C@H](Cc1c[nH]c2ccccc12)NC(=O)[C@H](CO)NC(=O)OC(C)(C)C`, the IC50 in data set [2] amounted to 11.7 µM; in [3] it was 8.2 µM; in [1], 0.14 µM; in data set [4], 13.5 µM; in data set [5], 9.4 µM; in data set [6] it was 9.5 µM. The IC50 in data set [7] is 3.9 µM.
In [1], `COc1cc(/C=C/C(=O)NO)ccc1OC[C@H](Cc1c[nH]c2ccccc12)NS(=O)(=O)c1ccc(F)cc1` showed an IC50 of 1.06 µM.
As for `COc1cc(/C=C/C(=O)NO)ccc1OC[C@H](Cc1c[nH]c2ccccc12)NC(=O)[C@@H](NC(=O)OC(C)(C)C)[C@@H](C)O`, the half-inhibitory concentration (IC50) in data set [2] stood at 7.2 µM; in data set [3] it was 5.4 µM; in [1], 0.18 µM; in data set [4], 7 µM; in [5], 2.4 µM; in data set [6], 8.9 µM. This molecule registered an IC50 in data set [7] of 2.7 µM.
As for `COc1cc(/C=C/C(=O)NO)ccc1OC[C@H](Cc1c[nH]c2ccccc12)NC(=O)c1ccc(NC(=O)OC(C)(C)C)cc1`, the IC50 in data set [1] was found to be 0.73 µM. That is a sub-micromolar value.
Still for that read-out and setting: to `COc1cc(/C=C/C(=O)NO)ccc1OC[C@H](Cc1c[nH]c2ccccc12)NC(=O)OC(C)(C)C` belongs 0.65 µM.
On the same count and under the same terms, next, `COc1cc(/C=C/C(=O)NO)ccc1OC[C@H](Cc1c[nH]c2ccccc12)NC(=O)[C@@H]1CC2(CN1C(=O)OC(C)(C)C)SCCS2`: 0.8 µM.
`COc1cc(/C=C/C(=O)NO)ccc1OC[C@H](Cc1c[nH]c2ccccc12)NC(=O)[C@H](C)NC(=O)OC(C)(C)C`: the IC50 in data set [2] is 4.5 µM; in data set [3], 10.4 µM; in data set [1] it was 0.16 µM; in data set [4], 4.2 µM; in [5], 3.8 µM; in data set [6] it was 25.1 µM. Moreover, inhibition in data set [7] was half-maximal at 2.2 µM (IC50).
Take `COc1cc(/C=C/C(=O)NO)ccc1OC[C@H](Cc1c[nH]c2ccccc12)NS(=O)(=O)c1ccc(NC(C)=O)cc1`: the IC50 in [1] came out at 0.71 µM.
In the case of `O=C(CCCCCCC(=O)Nc1ccccc1)NO` [VORINOSTAT], the IC50 turned out to be 12.7 µM in data set [6] and 2.3 µM in [7].
On to `COc1cc(/C=C/C(=O)NO)ccc1OC[C@H](Cc1c[nH]c2ccccc12)NC(=O)C1CCN(C(=O)OC(C)(C)C)CC1`, for which the IC50 in [1] was determined as 1.12 µM.
Same read-out and setting: to `COc1cc(/C=C/C(=O)NO)ccc1OC[C@H](Cc1c[nH]c2ccccc12)NC(=O)[C@H](Cc1ccccc1)NC(=O)OC(C)(C)C` belongs 0.62 µM; to `COc1cc(/C=C/C(=O)NO)ccc1OC[C@H](Cc1c[nH]c2ccccc12)NC(=O)[C@@H]1CCCN1C(=O)OC(C)(C)C`, 0.43 µM.
For `CC1(C)CCC(C)(C)c2cc(NC(=O)c3ccc(C(=O)O)cc3)ccc21` [TAMIBAROTENE], the inhibition in vivo at 20 mg/kg/day in [8] was determined as 33%. Besides, the Activity in data set [9] was determined as 85%.
Take `COc1cc(/C=C/C(=O)NO)ccc1OC[C@H](Cc1c[nH]c2ccccc12)NS(=O)(=O)c1c(C(C)C)cc(C(C)C)cc1C(C)C`: in [1], the half-inhibitory concentration (IC50) result was “ND(Insoluble)”.
Turning to `COc1cc(/C=C/C(=O)NO)ccc1OC[C@H](Cc1c[nH]c2ccccc12)NC(=O)CNC(=O)OC(C)(C)C`, the IC50 came to 7.2 µM in data set [2]; 10.5 µM in data set [3]; 0.17 µM in data set [1]; 11.8 µM in data set [4]; 6 µM in data set [5]; 29.2 µM in data set [6]. This molecule also had an IC50 in [7] of 3.1 µM.
In data set [1], `COc1cc(/C=C/C(=O)NO)ccc1OC[C@H](Cc1c[nH]c2ccccc12)NC(=O)[C@@H](NC(=O)OC(C)(C)C)C(C)C` displayed an IC50 of 0.43 µM.
The molecule `COc1cc(/C=C/C(=O)NO)ccc1OC[C@H](Cc1c[nH]c2ccccc12)NC(=O)[C@H](CCCCNC(=O)OC(C)(C)C)NC(=O)OC(C)(C)C` returned an IC50 in data set [1] of 1.17 µM. This IC50 lies about 2.7-fold higher than the previous one.
As to `CCCC(CCC)C(=O)N[C@H](COc1ccc(/C=C/C(=O)NO)cc1OC)Cc1c[nH]c2ccccc12`, the IC50 in data set [2] came out at 3.1 µM; in [3], 3.7 µM; in data set [4], 4.4 µM; in data set [5], 5.5 µM; in data set [6], 5.4 µM; in [7], 1.8 µM. Besides, the Activity result is “Non-toxic” in data set [10], “Non-toxic” in data set [12], “Non-toxic” in [13] and 42% in data set [15]. For the same molecule, the outcome in data set [11] was Active. In data set [14], the inhibition in vivo at 60 mg/kg/day worked out at 53%.
As to `COc1cc(/C=C/C(=O)NO)ccc1OC[C@H](Cc1c[nH]c2ccccc12)NC(=O)[C@H](Cc1ccc(O)cc1)NC(=O)OC(C)(C)C`, in data set [1], the IC50 was 0.32 µM. That is a sub-micromolar value.
On the same count and under the same terms, next, `COc1cc(/C=C/C(=O)NO)ccc1OC[C@@H](N)Cc1c[nH]c2ccccc12.Cl`: 2.91 µM.
Same read-out and setting: to `CC[C@H](C)[C@H](NC(=O)OC(C)(C)C)C(=O)N[C@H](COc1ccc(/C=C/C(=O)NO)cc1OC)Cc1c[nH]c2ccccc12` belongs 0.38 µM.
For the molecule `COc1cc(/C=C/C(=O)NO)ccc1OC[C@H](Cc1c[nH]c2ccccc12)NC(=O)[C@H](CCSC)NC(=O)OC(C)(C)C`, the IC50 was 6.8 µM in data set [2]; 5.8 µM in data set [3]; 0.18 µM in data set [1]; 1.6 µM in data set [4]; 5.9 µM in data set [5]; 4.4 µM in data set [6]. The molecule further came in with an IC50 in data set [7] of 2.2 µM.
Consider `COc1cc(/C=C/C(=O)NO)ccc1OC[C@H](Cc1c[nH]c2ccccc12)NC(=O)[C@H](CC(C)C)NC(=O)OC(C)(C)C`, for which the IC50 in [1] was 0.57 µM.
Same read-out and setting: next, `COc1cc(CCC(=O)NO)ccc1OC[C@H](Cc1c[nH]c2ccccc12)NC(=O)OC(C)(C)C`: 2.09 µM.

For the origin of these results see ChEMBL document CHEMBL2331319, “Development of N-Hydroxycinnamamide-Based Histone Deacetylase Inhibitors with Indole-Containing Cap Group” (ACS Med Chem Lett, 2013).
